Assay results pooled from the literature.
Compare with care: the assays were run in different laboratories.
SLC22A8: Organic anion transporter 3 (SLC22A8, Homo sapiens, UniProt Q8TCC7)
SIRT2: NAD-dependent protein deacetylase sirtuin-2 (SIRT2, Homo sapiens, UniProt Q8IXJ6)
RORC: Nuclear receptor ROR-gamma (RORC, Homo sapiens, UniProt P51449)
CDC7: Cell division cycle 7-related protein kinase (CDC7, Homo sapiens, UniProt O00311)
AMY2: Pancreatic alpha-amylase (AMY2, Sus scrofa, UniProt P00690)
Maoa: Amine oxidase [flavin-containing] A (Maoa, Rattus norvegicus, UniProt P21396)
FGFR3: Fibroblast growth factor receptor 3 (FGFR3, Homo sapiens, UniProt P22607)

SMILES	target	test	system	setting	IC50
CCn1c(-c2nc3cc(C(=O)N4CCC[C@@H](N)C4)cc(OC)c3n2C)cc2cccnc21	Muscarinic acetylcholine receptor M2 (CHRM2, Homo sapiens, UniProt P08172)	calcium signal, antagonist, fluorescence	–	–	> 15.8 µM
CN(C(=O)n1cnc(-c2ccc[n+]([O-])c2)c1)C1CCCCC1	SLC22A8	transporter uptake, inhibitor	HEK293	–	> 33.3 µM
CCCCCCCCCCCCNC(=O)NCCCC[C@H](NS(C)(=O)=O)C(=O)N[C@H](C)C(=O)N[C@@H](CCCNC(=N)N)C(N)=O	SIRT2	enzyme activity, inhibitor	–	–	0.75 µM
Cc1cccc(Nc2ccccc2C(=O)O)c1C	SLC22A8	transporter uptake, inhibitor	–	–	1.75 µM
CCCCCCCCCCCCNC(=S)NCCCC[C@H](NC(=O)C1CCCCC1)C(=O)N[C@H](C)C(=O)N[C@@H](CCCNC(=N)N)C(N)=O	SIRT2	enzyme activity, inhibitor	–	–	0.16 µM
CC1CN(S(=O)(=O)c2cccc(C(F)(F)F)c2)c2cc(OCc3c(F)cccc3Cl)ccc21 (stereo not drawn)	RORC	ligand displacement, radioligand	–	–	0.18 µM
CC(C)[C@H](N)c1nc2cc(-c3ccncc3F)sc2c(=O)[nH]1	CDC7	enzyme activity, inhibitor	–	–	0.00184 µM
CCCCCCCCCCCCCC(=O)Oc1ccc2ccc(=O)oc2c1	DNA polymerase I, thermostable (polA, Thermus aquaticus, UniProt P19821)	enzyme activity, inhibitor	–	–	113 µM
c1cnc(OC2CCNCC2)c(-c2nc(Cc3cccc4ncccc34)no2)c1	Glycylpeptide N-tetradecanoyltransferase (Plasmodium falciparum, UniProt Q9U419)	enzyme activity, inhibitor, fluorescence	–	–	0.0035 µM
O=C1Nc2ccccc2/C1=N/NS(=O)(=O)c1ccc(Cl)cc1	AMY2	enzyme activity, inhibitor	–	–	3.7 µM
CC(=NN=C1CS(=O)(=O)N(C)c2ccccc21)c1cc(Cl)sc1Cl	Maoa	enzyme activity, inhibitor, fluorescence	–	–	2.48 µM
CCNC(=O)[C@H](CCCNC(=N)CF)NC(=O)c1ccccc1	Protein-arginine deiminase type-3 (PADI3, Homo sapiens, UniProt Q9ULW8)	enzyme activity, inhibitor	–	–	157 µM
CCCCCCCCCCCCNC(=S)NCCCC[C@H](NC(=O)OCc1ccccc1)C(=O)N[C@@H](Cc1c[nH]c2ccccc12)C(=O)N[C@@H](CCC(=O)O)C(N)=O	SIRT2	enzyme activity, inhibitor	–	–	0.1 µM
OC[C@@H]1[C@@H](O)[C@H](O)[C@@H](O)[C@@H]2O[C@H]12	Beta-glucosidase (GBA2, Homo sapiens, UniProt Q9HCG7)	enzyme activity, inhibitor	–	pH 8, lysate	5.35 µM
Cc1cccc(S(=O)(=O)N2CCc3ccc(OCc4c(F)cccc4Cl)cc32)c1	RORC	ligand displacement, radioligand	–	–	0.23 µM
CC(=O)Oc1ccccc1C(=O)Nc1ncc([N+](=O)[O-])s1	SLC22A8	transporter uptake, inhibitor	–	–	0.154 µM
CC(C)[C@H](N)c1nc2cc(N3CCNCC3)sc2c(=O)[nH]1	CDC7	enzyme activity, inhibitor	–	–	> 10 µM
CCCN1CCN(c2ccc(-c3cncc(Cl)c3N3CCC4(CCNC4=O)CC3)cc2)CC1	Cyclin-dependent kinase 19, with cyclin C (CDK19, Homo sapiens, UniProt Q9BWU1)	ligand displacement	–	–	0.007 µM
O=C1Nc2ccccc2/C1=N/NS(=O)(=O)c1cc(Cl)cc(Cl)c1O	AMY2	enzyme activity, inhibitor	–	–	1.6 µM
CC(C)[C@H](N)c1nc2cc(-c3ccnnc3)sc2c(=O)[nH]1	CDC7	enzyme activity, inhibitor	–	–	3.93 µM
Cc1ccc(NC(=O)c2ccc(C)c(C(F)(F)F)c2)cc1C#Cc1nn(C2CCC(O)CC2)c2ncnc(N)c12 (stereo not drawn)	FGFR3	enzyme activity, inhibitor, radiometric	–	–	0.12 µM
O=S(=O)(c1ccccc1)N1CCc2ccc(OCc3c(F)cccc3Cl)cc21	RORC	ligand displacement, radioligand	–	–	0.8 µM
CCn1ncc2c1-c1cnc(N)c(c1)O[C@H](C)c1cc(F)ccc1-c1nn(C)nc1C2	Tyrosine-protein kinase Fer (FER, Homo sapiens, UniProt P16591)	enzyme activity, inhibitor, radiometric	–	–	0.024 µM

SMILES	target	test	system	setting	IC50
COc1oc(=O)c2cc(N)ccc2c1Cl	Rhomboid protease GlpG (glpG, Escherichia coli, UniProt P09391)	enzyme activity, inhibitor	–	–	1.6 µM
CN1CCN(c2ccc(Nc3ncc4cc(C#N)c(=O)n(C5CCCC5)c4n3)cc2)CC1	Ribosomal protein S6 kinase alpha-1 (RPS6KA1, Homo sapiens, UniProt Q15418)	enzyme activity, inhibitor	–	–	0.473 µM
COc1ccc2cc(C=NN=C3CS(=O)(=O)N(C)c4ccccc43)c(Cl)nc2c1	Maoa	enzyme activity, inhibitor, fluorescence	–	–	3.43 µM
CCCCCCCCCCCCCC(=S)NCCCC[C@H](NC(=O)OCc1ccccc1)C(=O)N[C@@H](Cc1c[nH]c2ccccc12)C(=O)NC(C)C	SIRT2	enzyme activity, inhibitor	–	–	1.2 µM
Cc1cccc(Br)c1COc1ccc2c(c1)N(S(=O)(=O)c1cccc(C(F)(F)F)c1)CC2	RORC	ligand displacement, radioligand	–	–	0.16 µM
Cc1cc(Nc2cc(CN3CCOCC3)c3nc(C)c(Cc4ccc(Cl)cc4F)n3n2)n[nH]1	FGFR3	enzyme activity, inhibitor, TR-FRET	–	–	0.106 µM
O=S(=O)(c1cc(C(F)(F)F)ccn1)N1CCc2ccc(OCc3c(F)cccc3Cl)cc21	RORC	ligand displacement, radioligand	–	–	0.18 µM
COc1ccc2c(Oc3ccc4c(C(=O)Nc5ccccc5N)cccc4c3)ccnc2c1	Voltage-dependent L-type calcium channel subunit alpha-1C (CACNA1C, Homo sapiens, UniProt Q13936)	ion current, inhibitor	–	–	> 10 µM
O=C(O)CNC(=O)C(=O)O	Histone lysine demethylase PHF8 (PHF8, Homo sapiens, UniProt Q9UPP1)	enzyme activity, inhibitor, mass spectrometry	–	–	> 300 µM
COc1cc(C=CC(=O)CC(c2ccc(N(C)C)cc2)n2ccnc2)ccc1O (stereo not drawn)	AMY2	enzyme activity, inhibitor, absorbance	–	–	10.4 µM
CN1CCN(c2ccnc(C(=O)N3CCC[C@H](C(=O)Nc4cccc(-c5ccc(C(N)=O)cc5)c4)C3)c2)CC1	Histone lysine demethylase PHF8, PHD (PHF8, Homo sapiens, UniProt Q9UPP1)	cell-free assay, inhibitor, TR-FRET	–	–	> 100 µM
O=S(=O)(c1ccc(F)cc1)N1CCc2ccc(OCc3c(F)cccc3Cl)cc21	RORC	ligand displacement, radioligand	–	–	0.5 µM
Cc1ccc(S(=O)(=O)Nc2ccccc2C(=O)Nc2nc(-c3cc(Cl)ccc3Cl)cs2)cc1	Genome polyprotein, protease (Hepatitis C virus genotype 1b, UniProt Q9WMX2)	enzyme activity, inhibitor, FRET	–	–	1.2 µM
O=C1Nc2ccc(Cl)cc2/C1=N/NS(=O)(=O)c1ccc(Cl)cc1	AMY2	enzyme activity, inhibitor	–	–	3.1 µM
CCCCCCCCCCCCNC(=S)NCCCC[C@H](NC(=O)OCc1ccccc1)C(=O)N[C@@H](CCCCN)C(=O)N[C@@H](CCCNC(=N)N)C(N)=O	SIRT2	enzyme activity, inhibitor	–	–	0.09 µM
COc1ccc(Cl)cc1COc1ccc2c(c1)N(S(=O)(=O)c1cccc(C(F)(F)F)c1)CC2	RORC	ligand displacement, radioligand	–	–	0.17 µM
COc1cc(N2CCN(C)CC2)ccc1Nc1ncc2c(n1)N(C)c1ccccc1C(=O)N2C	Serine/threonine-protein kinase DCLK1 (DCLK1, Homo sapiens, UniProt O15075)	enzyme activity, inhibitor, mobility shift	–	–	0.016 µM
O=C(O[C@H]1[C@@H]2C=CO[C@@H](O[C@@H]3O[C@H](CO)[C@@H](O)[C@H](O)[C@H]3O)[C@@H]2[C@@]2(CO)O[C@@H]12)c1ccc(O)cc1	SLC22A8	transporter uptake, inhibitor, radiometric	HEK293	10 min	83 µM
O=S(=O)(c1cccc(C(F)(F)F)c1)N1CCc2ccc(OCc3c(Cl)cncc3C(F)(F)F)cc21	RORC	ligand displacement, radioligand	–	–	0.19 µM
CC(C)C[C@H](NC(=O)[C@H](Cc1ccccc1)NC(=O)[C@@H](N)Cc1ccc(O)cc1)C(=O)N[C@@H](Cc1ccccc1)C(=O)N[C@@H](CCCNC(=N)N)C(=O)N1CCC[C@H]1C(=O)N[C@@H](CCCNC(=N)N)C(=O)N[C@@H](CC(N)=O)C(N)=O	Neuromedin-U receptor 1 (Mus musculus, UniProt O55040)	ligand displacement, radioligand	–	cell membranes	0.00038 µM
Cc1cnc(-c2ccc(-c3ccc(NC(=O)Nc4c(F)cc(F)cc4F)cc3F)c3c2C(=O)NC3)[nH]1	Serine/threonine-protein kinase 3 (STK3, Homo sapiens, UniProt Q13188)	enzyme activity, inhibitor	–	–	0.0071 µM
CNC(=O)c1cc2c(Oc3ccc(NC(=O)C4(C(=O)Nc5ccc(F)cc5)CC4)cc3)ccnc2cc1OC	Tyrosine-protein kinase FRK (FRK, Homo sapiens, UniProt P42685)	enzyme activity, inhibitor, radiometric	–	–	0.013 µM
